Experimental data from ChEMBL document CHEMBL1148339, “Synthesis, structure-activity relationships, and drug resistance of beta-d-3'-fluoro-2',3'-unsaturated nucleosides as anti-HIV Agents” (J Med Chem, 2004).

What was measured:
CCRF-CEM = test: Cytotoxicity against T-lymphoblastoid cell line (CEM); format: functional, cell-based; conditions: Homo sapiens
Procedure, shortened: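 CEM T-lymphoblastoid cells in log phase, seeded 2.5 × 10³ cells/well with 10-fold serial dilutions of compound, 4 days at 37 °C in humidified 5% CO₂/air.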

Vero [1] = test: Cytotoxicity against vero cell line; format: functional, cell-based; conditions: Chlorocebus sabaeus
Procedure, shortened: (§1)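 Log-phase Vero (African green monkey kidney) cells seeded 5 × 10³ cells/well with 10-fold serial compound dilutions, cultured 3 days at 37 °C, humidified 5% CO₂/air.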

[2] = Cytotoxicity against human peripheral blood mononuclear cells (PBMC); format: functional, cell-based
Procedure, shortened: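 Uninfected PHA-stimulated human PBM cells from seronegative donors (Ficoll–Hypaque), 5 × 10⁴ cells/well, 10-fold serial compound dilutions, 5 days at 37 °C in 5% CO₂/air. MTT assay read at 570 nm; IC50 by median effect method.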

[3] = tested on: Human immunodeficiency virus 1; test: Effective concentration against HIV-1 in human peripheral blood mononuclear cells (PBMC); format: functional, organism-based
Procedure, shortened: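 PBM cells infected in bulk for 1 h with HIV-1 LAI (100 TCID50/1 × 10⁷ cells, flask, or 200 TCID50/6 × 10⁵ cells/well), then cultured 5 days at 37 °C with 10-fold compound dilutions in IL-2 medium. Supernatant virus pelleted; RT activity measured with poly(rA)·oligo(dT) and [³H]TTP, 2 h 37 °C. EC50/EC90 by median effect method.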

[4] = tested on: Human immunodeficiency virus 1; test: Effective concentration against M184V HIV-1 virus in human peripheral blood mononuclear cells
[5] = tested on: Human immunodeficiency virus 1; test: Effective concentration against Wild Type HIV-1 virus in human peripheral blood mononuclear cells
[6] = t1/2 (half life) period was determined; No decomposition observed up to 7 days; format: ADME; conditions: 168 h
[7] = tested on: adenosine deaminase (ADA); test: Ability to get deaminated by adenosine deaminase (ADA); Expressed as t1/2; format: ADME, Bos taurus; conditions: cattle
Procedure, shortened: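 Calf intestinal mucosa adenosine deaminase, 0.15 units, in phosphate buffer pH 7.4 at 25 °C; substrate at 20 μM. Deamination followed by UV absorbance at 265 nm, with substrate concentration derived from absorbance change over time to give half-life.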

[8] = t1/2 (half life) period was determined; format: ADME
Vero [9] = test: Cytotoxicity against Vero cell line; format: functional, cell-based; conditions: Chlorocebus sabaeus; procedure, shortened: as §1

Structure (SMILES)	IC50 (CCRF-CEM) [µM]	IC50 (Vero [1]) [µM]	IC50 [2] [µM]	EC50 [3] [µM]	further results
Nc1nc(=O)n([C@H]2C=C(F)[C@@H](CO)O2)cc1F	> 100	> 100	> 100	9.29	
Cc1cn([C@H]2C[C@H](N=[N+]=[N-])[C@@H](CO)O2)c(=O)[nH]c1=O [ZIDOVUDINE]					EC50 [4]: 0.0027 µM; EC50 [5]: 0.0041 µM
O=c1ccn(C2C=C(F)C(CO)O2)c(=O)[nH]1 (stereo not given)	> 100	82.6	> 100	> 100	
Nc1ccn([C@@H]2O[C@H](CO)C=C2F)c(=O)n1					T1/2 [6]: Infinity
Nc1nc(=O)n([C@@H]2C=C(F)[C@H](CO)O2)cc1F	> 100	> 100	> 100	0.018	
Nc1nc(O)c2ncn([C@H]3C=C(F)[C@@H](CO)O3)c2n1	> 100	75.5	> 100	44.9	
Nc1ncnc2c1ncn2[C@@H]1O[C@H](CO)C=C1F					half-life [7]: 42 min
Nc1ncnc2c1ncn2[C@@H]1O[C@H](CO)[C@@H](O)[C@H]1O [ADENOSINE]					half-life [7]: 0.5 min
Nc1ncnc2c1ncn2[C@H]1C=C(F)[C@@H](CO)O1	> 100	> 100	> 100	6.55	half-life [7]: 56 min
Nc1ccn([C@H]2C=C[C@@H](CO)O2)c(=O)n1			65	0.005	half-life [8]: 1 h
Nc1ncnc2c1ncn2[C@H]1C=C[C@@H](CO)O1					half-life [7]: 4460 min
Nc1ccn([C@@H]2C=C(F)[C@H](CO)O2)c(=O)n1	> 100	> 100	86.9	0.089	EC50 [4]: 2.4 µM; EC50 [5]: 0.089 µM
Nc1ccn([C@H]2C=C(F)[C@@H](CO)O2)c(=O)n1	> 100	> 100	> 100	2.3	half-life [8]: 48 h; EC50 [4]: 19.7 µM; EC50 [5]: 2.3 µM
Cc1cn([C@H]2C=C(F)[C@@H](CO)O2)c(=O)[nH]c1=O	> 100		> 100	> 100	IC50 (Vero [9]): > 100 µM
OC[C@H]1O[C@@H](n2cnc3c(O)ncnc32)C=C1F	77.7	> 100	> 100	12.8	
Nc1ncnc2c1ncn2[C@@H]1C=C(F)[C@H](CO)O1	> 100	> 100	> 100	> 100	
